In ChEMBL document CHEMBL1140808, “Antiproliferative effects of dibenzocyclooctadiene lignans isolated from Schisandra chinensis in human cancer cells” (Bioorg Med Chem Lett, 2008):
Blank lines part the entries; values can stand above or below the molecule they belong to. Active and inactive are the calls of the source. No cut-off for these calls is given here.

Columns and labels:
SNU-638 = test: Antiproliferative activity against human SNU638 cells after 72 hrs by SRB assay; format: functional, cell-based
SK-HEP1 = test: Antiproliferative activity against human SK-HEP1 cells after 72 hrs by SRB assay; format: functional, cell-based; conditions: SK-HEP1, 72 h
T47D = test: Antiproliferative activity against human T47D cells after 72 hrs by SRB assay; format: functional, cell-based
A549 [1] = test: Antiproliferative activity against human A549 cells after 72 hrs by SRB assay; format: functional, cell-based
K562 = test: Antiproliferative activity against human K562 cells after 72 hrs by MTT assay; format: functional, cell-based
MDA-MB-231 = test: Antiproliferative activity against human MDA-MB-231 cells after 72 hrs by SRB assay; format: functional, cell-based; conditions: MDA-MB-231, 72 h
HCT-15 = test: Antiproliferative activity against human HCT15 cells after 72 hrs by SRB assay; format: functional, cell-based
A549 [2] = test: Cell cycle arrest in human A549 cells assessed as accumulation at G0/G1 phase at 10 uM after 24 hrs; format: functional
Procedure, shortened: (§1)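 A549 human lung cancer cells exposed 24 h to the lignan over 3.75–60 µM. Cell cycle distribution measured by flow cytometry. The percentage of cells in each phase (G0/G1, S, G2/M, sub-G1) was derived by cell cycle modelling of the DNA histograms.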

A549 [3] = test: Effect on cyclin A expression in human A549 cells at 60 uM after 24 hrs; format: functional, cell-based
Procedure, shortened: (§2)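 Protein levels measured by Western blot in A549 human lung cancer cells after 24 h exposure to a range of lignan concentrations.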

A549 [4] = test: Cell cycle arrest in human A549 cells assessed as accumulation at G2/M phase at 60 uM after 24 hrs; format: functional; procedure, shortened: as §1
A549 [5] = test: Cell cycle arrest in human A549 cells assessed as accumulation at subG1 phase at 60 uM after 24 hrs; format: functional; procedure, shortened: as §1
A549 [6] = test: Cell cycle arrest in human A549 cells assessed as accumulation at G0/G1 phase at 5 uM after 24 hrs; format: functional; procedure, shortened: as §1
A549 [7] = test: Cell cycle arrest in human A549 cells assessed as accumulation at G2/M phase at 40 uM after 24 hrs; format: functional; procedure, shortened: as §1
A549 [8] = test: Cell cycle arrest in human A549 cells assessed as accumulation at G0/G1 phase at 60 uM after 24 hrs; format: functional; procedure, shortened: as §1
A549 [9] = test: Cell cycle arrest in human A549 cells assessed as accumulation at S phase at 20 uM after 24 hrs; format: functional; procedure, shortened: as §1
A549 [10] = test: Effect on cyclin D1 expression in human A549 cells after 24 hrs; format: functional, cell-based; procedure, shortened: as §2
A549 [11] = test: Cell cycle arrest in human A549 cells assessed as accumulation at G0/G1 phase at 40 uM after 24 hrs; format: functional; procedure, shortened: as §1
A549 [12] = test: Cell cycle arrest in human A549 cells assessed as accumulation at G2/M phase at 5 uM after 24 hrs; format: functional; procedure, shortened: as §1
A549 [13] = test: Cell cycle arrest in human A549 cells assessed as accumulation at subG1 phase at 5 uM after 24 hrs; format: functional; procedure, shortened: as §1
A549 [14] = test: Inhibition of human retinoblastoma protein phosphorylation in A549 cells after 24 hrs; format: cell-based; procedure, shortened: as §2
A549 [15] = test: Cell cycle arrest in human A549 cells assessed as accumulation at G2/M phase at 10 uM after 24 hrs; format: functional; procedure, shortened: as §1
A549 [16] = test: Effect on cdk4 expression in human A549 cells after 24 hrs; format: functional, cell-based; procedure, shortened: as §2
A549 [17] = test: Cell cycle arrest in human A549 cells assessed as accumulation at S phase at 40 uM after 24 hrs; format: functional; procedure, shortened: as §1
A549 [18] = test: Cell cycle arrest in human A549 cells assessed as accumulation at S phase at 10 uM after 24 hrs; format: functional; procedure, shortened: as §1
A549 [19] = test: Cell cycle arrest in human A549 cells assessed as accumulation at subG1 phase at 20 uM after 24 hrs; format: functional; procedure, shortened: as §1
A549 [20] = test: Effect on cdk2 expression in human A549 cells after 24 hrs; format: functional, cell-based; procedure, shortened: as §2
A549 [21] = test: Cell cycle arrest in human A549 cells assessed as accumulation at subG1 phase at 40 uM after 24 hrs; format: functional; procedure, shortened: as §1
A549 [22] = test: Cell cycle arrest in human A549 cells assessed as accumulation at subG1 phase at 10 uM after 24 hrs; format: functional; procedure, shortened: as §1
A549 [23] = test: Effect on p27 expression in human A549 cells after 24 hrs; format: functional, cell-based; procedure, shortened: as §2
A549 [24] = test: Cell cycle arrest in human A549 cells assessed as accumulation at G2/M phase at 20 uM after 24 hrs; format: functional; procedure, shortened: as §1
A549 [25] = test: Cell cycle arrest in human A549 cells assessed as accumulation at S phase at 5 uM after 24 hrs; format: functional; procedure, shortened: as §1
A549 [26] = test: Cell cycle arrest in human A549 cells assessed as accumulation at G0/G1 phase at 20 uM after 24 hrs; format: functional; procedure, shortened: as §1
A549 [27] = test: Cell cycle arrest in human A549 cells assessed as accumulation at S phase at 60 uM after 24 hrs; format: functional; procedure, shortened: as §1

IC50 (SNU-638; Homo sapiens, SNU-638, 72 h): 44.7 µM
IC50 (SK-HEP1): 70.4 µM
IC50 (T47D; Homo sapiens, T47D, 72 h): 51.2 µM
IC50 (A549 [1]; Homo sapiens, A549, 72 h): > 100 µM
IC50 (K562; Homo sapiens, K562, 72 h): > 100 µM
IC50 (MDA-MB-231): 56.4 µM
IC50 (HCT-15; Homo sapiens, HCT-15, 72 h): > 100 µM
SMILES: COc1cc2c(c(OC)c1OC)-c1c(cc3c(c1OC)OCO3)C[C@H](C)[C@](C)(O)[C@H]2OC(=O)c1ccccc1 [GOMISIN C]

IC50 (SNU-638; Homo sapiens, SNU-638, 72 h): 53.1 µM
IC50 (SK-HEP1): 42 µM
IC50 (T47D; Homo sapiens, T47D, 72 h): 40 µM
IC50 (A549 [1]; Homo sapiens, A549, 72 h): > 100 µM
IC50 (K562; Homo sapiens, K562, 72 h): > 100 µM
IC50 (MDA-MB-231): > 100 µM
IC50 (HCT-15; Homo sapiens, HCT-15, 72 h): > 100 µM
SMILES: COc1cc2c(c(OC)c1OC)-c1c(cc(OC)c(OC)c1OC)C[C@H](C)[C@H](C)C2 [SCHISANDRIN A]

IC50 (SNU-638; Homo sapiens, SNU-638, 72 h): > 100 µM
IC50 (SK-HEP1): > 100 µM
IC50 (T47D; Homo sapiens, T47D, 72 h): > 100 µM
IC50 (A549 [1]; Homo sapiens, A549, 72 h): > 100 µM
IC50 (K562; Homo sapiens, K562, 72 h): > 100 µM
IC50 (MDA-MB-231): > 100 µM
IC50 (HCT-15; Homo sapiens, HCT-15, 72 h): > 100 µM
SMILES: COc1c2c(cc3c1-c1c(cc4c(c1OC)OCO4)C[C@H](C)[C@H](C)C3)OCO2 [SCHISANDRIN C]

IC50 (SNU-638; snu-638): 23.1 µM
IC50 (T47D; t47d): 19.2 µM
IC50 (A549 [1]; a549): 21.1 µM
IC50 (K562; k562): 22 µM
IC50 (HCT-15; hct-15): 14.1 µM
SMILES: COc1cc2c(c(OC)c1OC)-c1c(cc3c(c1OC)OCO3)C[C@H](C)[C@H](C)C2 (stereo in doubt; form 1) [WUWEIZISU B]

IC50 (SNU-638; Homo sapiens, SNU-638, 72 h): 0.07 µM
IC50 (SK-HEP1): 0.1 µM
IC50 (T47D; Homo sapiens, T47D, 72 h): 0.1 µM
IC50 (A549 [1]; Homo sapiens, A549, 72 h): 0.1 µM
IC50 (MDA-MB-231): 0.2 µM
IC50 (HCT-15; Homo sapiens, HCT-15, 72 h): 0.6 µM
SMILES: COc1cccc2c1C(=O)c1c(O)c3c(c(O)c1C2=O)C[C@@](O)(C(=O)CO)C[C@@H]3O[C@H]1C[C@H](N)[C@H](O)[C@H](C)O1 [DOXORUBICIN]

IC50 (SNU-638; Homo sapiens, SNU-638, 72 h): 90.5 µM
IC50 (SK-HEP1): > 100 µM
IC50 (T47D; Homo sapiens, T47D, 72 h): > 100 µM
IC50 (A549 [1]; Homo sapiens, A549, 72 h): 84.1 µM
IC50 (K562; Homo sapiens, K562, 72 h): > 100 µM
IC50 (MDA-MB-231): > 100 µM
IC50 (HCT-15; Homo sapiens, HCT-15, 72 h): > 100 µM
SMILES: COc1cc2c(c(OC)c1OC)-c1c(cc3c(c1OC)OCO3)C[C@H](C)[C@](C)(O)C2 [GOMISIN A]

IC50 (SNU-638; Homo sapiens, SNU-638, 72 h): > 100 µM
IC50 (SK-HEP1): > 100 µM
IC50 (T47D; Homo sapiens, T47D, 72 h): > 100 µM
IC50 (A549 [1]; Homo sapiens, A549, 72 h): > 100 µM
IC50 (K562; Homo sapiens, K562, 72 h): > 100 µM
IC50 (MDA-MB-231): > 100 µM
IC50 (HCT-15; Homo sapiens, HCT-15, 72 h): > 100 µM
SMILES: C/C=C(\C)C(=O)O[C@H]1c2cc(OC)c(OC)c(OC)c2-c2c(cc3c(c2OC)OCO3)C[C@H](C)[C@]1(C)O [GOMISIN B]

IC50 (SNU-638; Homo sapiens, SNU-638, 72 h): 21.1 µM
IC50 (SK-HEP1): 71.3 µM
IC50 (T47D; Homo sapiens, T47D, 72 h): 19.8 µM
IC50 (A549 [1]; Homo sapiens, A549, 72 h): 20.7 µM
IC50 (K562; Homo sapiens, K562, 72 h): 25 µM
IC50 (MDA-MB-231): 61.5 µM
IC50 (HCT-15; Homo sapiens, HCT-15, 72 h): 50.2 µM
SMILES: COc1cc2c(c(OC)c1OC)-c1c(cc(OC)c(OC)c1OC)C[C@](C)(O)[C@@H](C)C2 [SCHIZANDRIN]

IC50 (SNU-638; Homo sapiens, SNU-638, 72 h): 15.3 µM
IC50 (SK-HEP1): 19.9 µM
IC50 (T47D; Homo sapiens, T47D, 72 h): 26.1 µM
IC50 (A549 [1]; Homo sapiens, A549, 72 h): 5.6 µM
IC50 (K562; Homo sapiens, K562, 72 h): 11.3 µM
IC50 (MDA-MB-231): 33.5 µM
IC50 (HCT-15; Homo sapiens, HCT-15, 72 h): 5.6 µM
SMILES: C/C=C(\C)C(=O)O[C@H]1c2cc(OC)c(OC)c(OC)c2-c2c(cc3c(c2O)OCO3)C[C@H](C)[C@]1(C)O [SCHISANTHERIN C]
Activity (A549 [2]): 50.4%
Activity (A549 [3]): inactive
Activity (A549 [4]): 10.8%
Activity (A549 [5]): 2.5%
Activity (A549 [6]): 50.1%
Activity (A549 [7]): 15.9%
Activity (A549 [8]): 75%
Activity (A549 [9]): 26%
Activity (A549 [10]): inactive
Activity (A549 [11]): 65.3%
Activity (A549 [12]): 18.1%
Activity (A549 [13]): 0.6%
Activity (A549 [14]): Active
Activity (A549 [15]): 18%
Activity (A549 [16]): inactive
Activity (A549 [17]): 18.8%
Activity (A549 [18]): 31.6%
Activity (A549 [19]): 0.6%
Activity (A549 [20]): inactive
Activity (A549 [21]): 1.1%
Activity (A549 [22]): 1.5%
Activity (A549 [23]): Active
Activity (A549 [24]): 16.2%
Activity (A549 [25]): 31.8%
Activity (A549 [26]): 57.9%
Activity (A549 [27]): 8.2%

IC50 (SNU-638; snu-638): > 100 µM
IC50 (SK-HEP1): > 100 µM
IC50 (T47D; t47d): > 100 µM
IC50 (A549 [1]; a549): 87.8 µM
IC50 (K562; k562): 62.6 µM
IC50 (MDA-MB-231): > 100 µM
IC50 (HCT-15; hct-15): 88.1 µM
SMILES: COc1cc2c(c(OC)c1OC)-c1c(cc3c(c1OC)OCO3)C[C@H](C)[C@H](C)C2 (stereo in doubt; form 2) [WUWEIZISU B]
